# Assay results reported in ChEMBL document CHEMBL1240339, “Raft nanodomains contribute to Akt/PKB plasma membrane recruitment and activation” (Nat Chem Biol, 2008).
# “And” between values parts separate entries of the source, which are not always exact repeats. Equal values may be shown once. The source made the active and inactive calls. The calls are words filed in the database; no cut-off is given here.
# Tests used:
# Assay type in all cases: cell-based
# [1] = molecular target: T1, Squalene synthase (Mus musculus) (UniProt P53798); assay: Inhibition of squalene synthase in mouse DWT6.11 cells assessed as cholesterol level at 5 uM after 14 to 18 hrs by fluorescence correlation spectroscopy relative to control; set-up: scale not given: the % may be the effect or the level left
# T1 sequence (whole entry): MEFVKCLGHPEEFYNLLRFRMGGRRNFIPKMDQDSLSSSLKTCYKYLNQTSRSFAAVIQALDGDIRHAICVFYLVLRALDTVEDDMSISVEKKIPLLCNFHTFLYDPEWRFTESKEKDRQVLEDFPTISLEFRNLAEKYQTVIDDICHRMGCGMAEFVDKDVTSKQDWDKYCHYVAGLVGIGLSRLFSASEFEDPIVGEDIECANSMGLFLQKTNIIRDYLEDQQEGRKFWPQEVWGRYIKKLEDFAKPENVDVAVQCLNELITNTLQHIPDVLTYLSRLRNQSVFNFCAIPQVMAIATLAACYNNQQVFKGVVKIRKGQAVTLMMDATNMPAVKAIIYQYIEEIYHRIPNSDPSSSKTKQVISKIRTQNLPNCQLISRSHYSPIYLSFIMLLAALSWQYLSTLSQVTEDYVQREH
# Mus musculus [2] = species on record: Mus musculus; assay: Inhibition of CD-28 triggered Ras/MAPK in mouse DWT6.11 cells by immunoblotting analysis
# How it was run: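 DWT6.11 cells were pretreated with myriocin (25 µM, 48 h in complete medium, then serum-starved 14–18 h). They were stimulated or not with CD28 monoclonal antibody. The Ras/MAPK pathway was read as ERK phosphorylation by immunoblotting.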
# Jurkat [3] = assay: Inhibition of serine palmitoyltransferase in human Jurkat JA16 cells assessed as sphingomyelin level at 5 uM after 14 to 18 hrs by fluorescence correlation spectroscopy relative to control; set-up: scale not given: the % may be the effect or the level left
# [4] = molecular target: T1, Squalene synthase (Mus musculus); assay: Inhibition of squalene synthase in mouse DWT6.11 cells assessed as sphingomyelin level at 5 uM after 14 to 18 hrs by fluorescence correlation spectroscopy relative to control; set-up: scale not given: the % may be the effect or the level left
# [5] = molecular target: T2, Squalene synthase (Homo sapiens) (UniProt P37268); assay: Inhibition of squalene synthase in human Jurkat JA16 cells assessed as cholesterol level at 5 uM after 14 to 18 hrs by fluorescence correlation spectroscopy relative to control; set-up: scale not given: the % may be the effect or the level left
# T2 sequence (whole entry): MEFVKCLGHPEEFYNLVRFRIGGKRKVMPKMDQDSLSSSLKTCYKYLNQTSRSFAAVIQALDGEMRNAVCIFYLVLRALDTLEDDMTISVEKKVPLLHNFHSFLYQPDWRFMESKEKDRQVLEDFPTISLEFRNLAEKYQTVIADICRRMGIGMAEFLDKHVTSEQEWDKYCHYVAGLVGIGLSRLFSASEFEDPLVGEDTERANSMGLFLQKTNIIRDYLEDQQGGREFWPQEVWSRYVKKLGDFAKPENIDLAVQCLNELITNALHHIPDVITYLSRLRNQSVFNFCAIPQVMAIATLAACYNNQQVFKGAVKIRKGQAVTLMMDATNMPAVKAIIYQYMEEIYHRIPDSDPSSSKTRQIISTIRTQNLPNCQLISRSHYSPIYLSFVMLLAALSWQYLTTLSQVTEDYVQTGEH
# COS-7 [6] = assay: Inhibition of squalene synthase in african green monkey COS7 cells assessed as cholesterol level at 5 uM after 14 to 18 hrs by fluorescence correlation spectroscopy relative to control; set-up: scale not given: the % may be the effect or the level left; details: Chlorocebus aethiops
# COS-7 [7] = assay: Inhibition of squalene synthase in african green monkey COS7 cells assessed as of cholesterol level at 5 uM after 14 to 18 hrs by fluorescence correlation spectroscopy relative to control; set-up: scale not given: the % may be the effect or the level left; details: Chlorocebus aethiops
# Mus musculus [8] = species on record: Mus musculus; assay: Inhibition of serine palmitoyltransferase in mouse DWT6.11 cells assessed as sphingomyelin level at 25 uM after 14 to 18 hrs by fluorescence correlation spectroscopy relative to control; set-up: scale not given: the % may be the effect or the level left
# Jurkat [9] = assay: Inhibition of serine palmitoyltransferase in human Jurkat JA16 cells assessed as lateral diffusion of the outer membrane leaflet-linked FL-PE nanodomain at 25 uM after 14 to 18 hrs by fluorescence correlation spectroscopy
# Mus musculus [10] = species on record: Mus musculus; assay: Inhibition of serine palmitoyltransferase in mouse DWT6.11 cells assessed as cholesterol level at 25 uM after 14 to 18 hrs by fluorescence correlation spectroscopy relative to control; set-up: scale not given: the % may be the effect or the level left
# COS-7 [11] = assay: Inhibition of serine palmitoyltransferase in african green monkey COS7 cells assessed as cholesterol level at 10 uM after 14 to 18 hrs by fluorescence correlation spectroscopy relative to control; set-up: scale not given: the % may be the effect or the level left; details: Chlorocebus aethiops
# [12] = molecular target: T2, Squalene synthase (Homo sapiens); assay: Inhibition of squalene synthase in human Jurkat JA16 cells assessed as cholesterol level at 25 uM after 14 to 18 hrs by fluorescence correlation spectroscopy relative to control; set-up: scale not given: the % may be the effect or the level left
# [13] = molecular target: RAC-alpha serine/threonine-protein kinase (Mus musculus) (UniProt P31750); assay: Inhibition of CD-28 triggered Akt phosphorylation in mouse DWT6.11 cells assessed as enzyme phosphorylation at Ser473 by immunoblotting relative to control; details: concentration not given here
# RAC-alpha serine/threonine-protein kinase (Mus musculus), sequence (P31750 whole entry): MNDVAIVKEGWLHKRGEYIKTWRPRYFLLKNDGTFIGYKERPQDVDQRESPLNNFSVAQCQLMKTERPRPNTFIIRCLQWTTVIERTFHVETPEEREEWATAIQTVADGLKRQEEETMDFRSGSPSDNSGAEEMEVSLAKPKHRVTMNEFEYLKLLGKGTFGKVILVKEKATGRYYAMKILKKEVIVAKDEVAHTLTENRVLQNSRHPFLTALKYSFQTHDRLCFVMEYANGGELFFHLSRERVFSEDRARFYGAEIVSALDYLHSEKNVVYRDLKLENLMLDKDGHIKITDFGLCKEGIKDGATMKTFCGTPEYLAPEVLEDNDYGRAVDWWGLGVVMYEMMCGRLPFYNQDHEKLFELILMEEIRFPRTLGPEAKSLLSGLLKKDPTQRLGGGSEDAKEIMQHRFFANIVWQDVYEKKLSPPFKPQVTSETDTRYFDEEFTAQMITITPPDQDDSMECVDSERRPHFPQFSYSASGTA
# How it was run: (§1)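 DWT6.11 mouse T cells were given 25 µM myriocin for 48 h in complete medium, then serum-starved 14–18 h with 25 µM myriocin, then stimulated with CD28 monoclonal antibody. Akt Thr308 and Ser473 phosphorylation induction was quantified by immunoblotting as % of untreated cells, mean ± s.d., n = 3.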
# Jurkat [14] = assay: Inhibition of serine palmitoyltransferase in human Jurkat JA16 cells assessed as sphingomyelin level at 25 uM after 14 to 18 hrs by fluorescence correlation spectroscopy relative to control; set-up: scale not given: the % may be the effect or the level left
# COS-7 [15] = assay: Inhibition of serine palmitoyltransferase in african green monkey COS7 cells assessed as sphingomyelin level at 10 uM after 14 to 18 hrs by fluorescence correlation spectroscopy relative to control; set-up: scale not given: the % may be the effect or the level left; details: Chlorocebus aethiops
# [16] = molecular target: RAC-alpha serine/threonine-protein kinase (Mus musculus) (UniProt P31750); assay: Inhibition of CD-28 triggered Akt phosphorylation in mouse DWT6.11 cells assessed as enzyme phosphorylation at Thr308 by immunoblotting relative to control; details: concentration not given here; how it was run: as §1
structure (smiles),measurement,setting,value
C=C(CC[C@]12O[C@H](C(=O)O)[C@@](O)(C(=O)O)[C@](C(=O)O)(O1)[C@H](OC(=O)/C=C/[C@@H](C)C[C@@H](C)CC)[C@H]2O)[C@@H](OC(C)=O)[C@H](C)Cc1ccccc1,Activity,[1],64%
same,inhibition,Mus musculus [2],inactive
same,Activity,Jurkat [3],97%
same,Activity,[4],103%
same,Activity,[5],81%
same,Activity,COS-7 [6],73%
same,Activity,COS-7 [7],90%
CCCCCCC(=O)CCCCCC/C=C/C[C@@H](O)[C@H](O)[C@@](N)(CO)C(=O)O,inhibition,Mus musculus [2],inactive
same,Activity,Mus musculus [8],24%
same,Activity,Jurkat [9],0.9 ms and 0.8 um2/s
same,Activity,Mus musculus [10],98%
same,Activity,COS-7 [11],92%
same,Activity,[12],97%
same,inhibition,[13],51.2%
same,Activity,Jurkat [14],28%
same,Activity,COS-7 [15],30%
same,inhibition,[16],50.8%
